Measured values reported in ChEMBL document CHEMBL1681666, “Synthesis and in vitro screening of novel N-benzyl aplysinopsin analogs as potential anticancer agents” (2011).

Experiments:
Assay type in all cases: functional
[1] = tested on: HT-29; experiment: Anticancer activity against human HT-29 cells
Outline: (§1)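 NCI 60-cell human tumour panel (leukemia, lung, colon, CNS, melanoma, ovarian, renal, prostate, breast). A first-stage single-dose screen at 10 µM was run. Compounds giving over 60% growth inhibition in at least eight lines went on to a five-dose response. Effect was plotted against log10 molar concentration per line. GI50 is the concentration giving 50% reduction in net protein increase versus control cells. LC50 is the concentration lethal to 50% of cells.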

[2] = tested on: SW-620; experiment: Anticancer activity against human SW620 cells
Outline: (§2)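 NCI 60-cell-line panel. A single-dose (10 µM) prescreen was run first. Compounds giving over 60% growth inhibition in at least eight lines then went to five-dose response studies. Dose-response curves of effect versus log10 concentration. GI50 is the molar concentration giving a 50% reduction in net protein increase versus control cells. LC50 is the concentration lethal to 50% of cells.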

[3] = tested on: OVCAR-3; experiment: Anticancer activity against human OVCAR3 cells; outline: as §1
[4] = tested on: PC-3; experiment: Anticancer activity against human PC3 cells; outline: as §1
[5] = tested on: RXF 393; experiment: Anticancer activity against human RXF393 cells; outline: as §1
[6] = tested on: MDA-MB-468; experiment: Anticancer activity against human MDA-MB-468 cells; outline: as §1
[7] = tested on: CCRF-CEM; experiment: Anticancer activity against human CCRF-CEM cells; outline: as §1
[8] = tested on: A549; experiment: Anticancer activity against human A549 cells; outline: as §1
[9] = tested on: ACHN; experiment: Anticancer activity against human ACHN cells; outline: as §1
[10] = tested on: OVCAR-4; experiment: Anticancer activity against human OVCAR4 cells; outline: as §1
[11] = tested on: COLO 205; experiment: Anticancer activity against human COLO205 cells; outline: as §1
[12] = tested on: SF-268; experiment: Anticancer activity against human SF268 cells; outline: as §1
[13] = tested on: K562; experiment: Anticancer activity against human K562 cells; outline: as §1
[14] = tested on: LOX IMVI; experiment: Anticancer activity against human LOXIMVI cells; outline: as §1
[15] = tested on: T47D; experiment: Anticancer activity against human T47D cells; outline: as §2
[16] = tested on: SK-MEL-28; experiment: Anticancer activity against human SK-MEL-28 cells; outline: as §1
[17] = tested on: OVCAR-8; experiment: Anticancer activity against human OVCAR8 cells; outline: as §1
[18] = tested on: SNB-19; experiment: Anticancer activity against human SNB19 cells; outline: as §1
[19] = tested on: UACC-62; experiment: Anticancer activity against human UACC62 cells; outline: as §2
[20] = tested on: NCI-H226; experiment: Anticancer activity against human NCI-H226 cells; outline: as §1
[21] = tested on: IGROV-1; experiment: Anticancer activity against human IGROV1 cells; outline: as §1
[22] = tested on: M14; experiment: Anticancer activity against human M14 cells; outline: as §1
[23] = tested on: SNB-75; experiment: Anticancer activity against human SNB75 cells; outline: as §2
[24] = Anticancer activity against human […] cells; outline: as §1
[25] = tested on: CAKI-1; experiment: Anticancer activity against human Caki1 cells; outline: as §1
[26] = tested on: MCF7; experiment: Anticancer activity against human MCF7 cells; outline: as §1
[27] = tested on: MDA-MB-231; experiment: Anticancer activity against human MDA-MB-231 cells; outline: as §1
[28] = Anticancer activity against human Hs 578T cells; outline: as §1
[29] = tested on: SF-539; experiment: Anticancer activity against human SF539 cells; outline: as §1
[30] = tested on: 786-0; experiment: Anticancer activity against human 786-0 cells; outline: as §1
[31] = tested on: SK-OV-3; experiment: Anticancer activity against human SKOV3 cells; outline: as §1
[32] = tested on: HL-60(TB); experiment: Anticancer activity against human HL-60(TB) cells; outline: as §1
[33] = tested on: KM12; experiment: Anticancer activity against human KM12 cells; outline: as §1
[34] = tested on: SN12C; experiment: Anticancer activity against human SN12C cells; outline: as §1
[35] = tested on: UO-31; experiment: Anticancer activity against human UO31 cells; outline: as §2
[36] = tested on: NCI-H322M; experiment: Anticancer activity against human NCI-H322M cells; outline: as §1
[37] = tested on: SK-MEL-5; experiment: Anticancer activity against human SK-MEL-5 cells; outline: as §1
[38] = tested on: SF-295; experiment: Anticancer activity against human SF295 cells; outline: as §1
[39] = tested on: NCI-H460; experiment: Anticancer activity against human NCI-H460 cells; outline: as §1
[40] = tested on: EKVX; experiment: Anticancer activity against human EKVX cells; outline: as §1
[41] = tested on: SK-MEL-2; experiment: Anticancer activity against human SK-MEL-2 cells; outline: as §1
[42] = tested on: Malme-3M; experiment: Anticancer activity against human MALME-3M cells; outline: as §1
[43] = tested on: A498; experiment: Anticancer activity against human A498 cells; outline: as §1
[44] = tested on: HCC 2998; experiment: Anticancer activity against human HCC2998 cells; outline: as §1
[45] = tested on: OVCAR-5; experiment: Anticancer activity against human OVCAR5 cells; outline: as §1
[46] = tested on: TK-10; experiment: Anticancer activity against human TK10 cells; outline: as §2
[47] = tested on: MOLT-4; experiment: Anticancer activity against human MOLT4 cells; outline: as §1
[48] = tested on: HCT-116; experiment: Anticancer activity against human HCT116 cells; outline: as §1
[49] = tested on: UACC-257; experiment: Anticancer activity against human UACC257 cells; outline: as §2
[50] = tested on: HOP-62; experiment: Anticancer activity against human HOP62 cells; outline: as §1
[51] = tested on: U-251; experiment: Anticancer activity against human U251 cells; outline: as §2
[52] = Anticancer activity against human NCI/ADR cells; conditions: NCI/ADR-RES; outline: as §1
[53] = tested on: MDA-MB-435; experiment: Anticancer activity against human MDA-MB-435 cells; outline: as §1
[54] = tested on: BT-549; experiment: Anticancer activity against human BT549 cells; outline: as §1
[55] = tested on: NCI-H23; experiment: Anticancer activity against human NCI-H23 cells; outline: as §1
[56] = read-out: LC50 (the source's name)

COC(=O)c1ccc2c(/C=C3\NC(=O)NC3=O)cn(Cc3ccc(C#N)cc3)c2c1
GI50 [1]: 5.99 µM
CC50 [1, 56]: > 100 µM
GI50 [2]: 2.27 µM
CC50 [2, 56]: > 100 µM
GI50 [3]: 2.05 µM
CC50 [3, 56]: > 100 µM
GI50 [4]: 2.44 µM
CC50 [4, 56]: > 100 µM
GI50 [5]: 0.58 µM
CC50 [5, 56]: > 100 µM
GI50 [6]: 4.14 µM
CC50 [6, 56]: > 100 µM
GI50 [7]: 3.06 µM
CC50 [7, 56]: > 100 µM
GI50 [8]: 4.44 µM
CC50 [8, 56]: > 100 µM
GI50 [9]: 2.08 µM
CC50 [9, 56]: > 100 µM
GI50 [10]: 4.13 µM
CC50 [10, 56]: > 100 µM
GI50 [11]: 3.16 µM
CC50 [11, 56]: > 100 µM
GI50 [12]: 4.22 µM
CC50 [12, 56]: > 100 µM
GI50 [13]: 0.97 µM
CC50 [13, 56]: > 100 µM
GI50 [14]: 1.43 µM
CC50 [14, 56]: > 100 µM
GI50 [15]: 1.5 µM
CC50 [15, 56]: > 100 µM
GI50 [16]: 3.79 µM
CC50 [16, 56]: > 100 µM
GI50 [17]: 3.75 µM
CC50 [17, 56]: > 100 µM
GI50 [18]: 3.77 µM
CC50 [18, 56]: > 100 µM
GI50 [19]: 1.27 µM
CC50 [19, 56]: 51 µM
GI50 [20]: 5.94 µM
CC50 [20, 56]: > 100 µM
GI50 [21]: 0.66 µM
CC50 [21, 56]: > 100 µM
GI50 [22]: 1.43 µM
CC50 [22, 56]: > 100 µM
GI50 [23]: 4.6 µM
CC50 [23, 56]: > 100 µM
GI50 [24]: 3.61 µM
CC50 [24, 56]: > 100 µM
GI50 [25]: 2.74 µM
CC50 [25, 56]: > 100 µM
GI50 [26]: 3.55 µM
CC50 [26, 56]: > 100 µM
GI50 [27]: 3.32 µM
CC50 [27, 56]: > 100 µM
GI50 [28]: 0.97 µM
CC50 [28, 56]: > 100 µM
GI50 [29]: 2.39 µM
CC50 [29, 56]: > 100 µM
GI50 [30]: 2.36 µM
CC50 [30, 56]: > 100 µM
GI50 [31]: 0.86 µM
CC50 [31, 56]: 79.8 µM
GI50 [32]: 2.54 µM
CC50 [32, 56]: > 100 µM
GI50 [33]: 3.73 µM
CC50 [33, 56]: > 100 µM
GI50 [34]: 2.8 µM
CC50 [34, 56]: > 100 µM
GI50 [35]: 2.7 µM
CC50 [35, 56]: > 100 µM
GI50 [36]: 0.72 µM
CC50 [36, 56]: > 100 µM
GI50 [37]: 3.25 µM
CC50 [37, 56]: > 100 µM
GI50 [38]: 3.09 µM
CC50 [38, 56]: > 100 µM
GI50 [39]: 2.91 µM
CC50 [39, 56]: > 100 µM
GI50 [40]: 4.22 µM
CC50 [40, 56]: > 100 µM
GI50 [41]: 0.3 µM
CC50 [41, 56]: 30.6 µM
GI50 [42]: 2.01 µM
CC50 [42, 56]: > 100 µM
GI50 [43]: 0.55 µM
CC50 [43, 56]: > 100 µM
GI50 [44]: 2.43 µM
CC50 [44, 56]: 85 µM
GI50 [45]: 5.51 µM
CC50 [45, 56]: > 100 µM
GI50 [46]: 3.87 µM
CC50 [46, 56]: > 100 µM
GI50 [47]: 1.38 µM
CC50 [47, 56]: > 100 µM
GI50 [48]: 1.21 µM
CC50 [48, 56]: > 100 µM
GI50 [49]: 4.2 µM
CC50 [49, 56]: > 100 µM
GI50 [50]: 3.58 µM
CC50 [50, 56]: 73 µM
GI50 [51]: 2.03 µM
CC50 [51, 56]: 59.1 µM
GI50 [52]: > 100 µM
CC50 [52, 56]: > 100 µM
GI50 [53]: 2.76 µM
CC50 [53, 56]: > 100 µM
GI50 [54]: 1.24 µM
CC50 [54, 56]: > 100 µM
GI50 [55]: 4.07 µM
CC50 [55, 56]: > 100 µM
